# Key:
# [1] = target: Phosphatidylinositol 4,5-bisphosphate 3-kinase catalytic subunit alpha isoform (Homo sapiens, UniProt P42336); assay: Inhibition of PI3Kalpha (unknown origin) by ADP-Glo assay
# [2] = target: Serine/threonine-protein kinase mTOR (Homo sapiens, UniProt P42345); assay: Inhibition of mTOR (unknown origin) by LanthaScreen assay
# [3] = target: Serine/threonine-protein kinase pim-1 (Homo sapiens, UniProt P11309); assay: Inhibition of human PIM1 using ARKRRRHPSGPPTA as substrate measured after 1.5 hrs by ADP hunter plus assay
# Chain of Serine/threonine-protein kinase pim-1 (P11309 whole entry): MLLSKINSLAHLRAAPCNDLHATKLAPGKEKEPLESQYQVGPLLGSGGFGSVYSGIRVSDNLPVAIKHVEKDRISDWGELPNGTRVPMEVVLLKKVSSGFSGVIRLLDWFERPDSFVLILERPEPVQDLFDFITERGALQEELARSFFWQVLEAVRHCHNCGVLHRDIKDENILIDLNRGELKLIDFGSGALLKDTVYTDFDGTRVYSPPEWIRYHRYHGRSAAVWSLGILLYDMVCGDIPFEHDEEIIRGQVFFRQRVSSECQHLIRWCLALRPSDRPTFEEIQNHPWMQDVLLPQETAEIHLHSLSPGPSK
# [4] = target: PI3-kinase p110-alpha/p85-alpha (Homo sapiens, UniProt P42336); assay: Inhibition of human PI3K p110alpha/p85alpha by HTRF assay; type: protein-complex assay
# Chain of PI3-kinase p110-alpha/p85-alpha (P27986 whole entry, canonical isoform): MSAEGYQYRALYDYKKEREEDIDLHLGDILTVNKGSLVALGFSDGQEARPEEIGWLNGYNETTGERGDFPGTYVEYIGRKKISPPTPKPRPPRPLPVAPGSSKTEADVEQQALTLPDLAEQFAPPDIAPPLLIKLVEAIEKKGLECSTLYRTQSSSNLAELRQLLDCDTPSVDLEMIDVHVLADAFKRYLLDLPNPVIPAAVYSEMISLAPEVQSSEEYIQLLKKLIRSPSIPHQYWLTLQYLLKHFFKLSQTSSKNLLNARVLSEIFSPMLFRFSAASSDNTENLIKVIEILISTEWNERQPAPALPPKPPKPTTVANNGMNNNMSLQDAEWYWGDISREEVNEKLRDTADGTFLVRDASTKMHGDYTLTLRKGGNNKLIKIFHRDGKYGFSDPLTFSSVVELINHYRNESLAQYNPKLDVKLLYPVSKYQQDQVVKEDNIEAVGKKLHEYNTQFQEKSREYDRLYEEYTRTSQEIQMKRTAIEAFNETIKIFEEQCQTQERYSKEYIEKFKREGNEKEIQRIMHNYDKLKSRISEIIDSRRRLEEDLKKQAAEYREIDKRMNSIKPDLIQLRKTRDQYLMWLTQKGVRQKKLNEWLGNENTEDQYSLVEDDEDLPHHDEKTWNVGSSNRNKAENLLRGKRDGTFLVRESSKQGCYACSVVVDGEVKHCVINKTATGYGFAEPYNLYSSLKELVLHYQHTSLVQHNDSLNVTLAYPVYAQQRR
# Chain of PI3-kinase p110-alpha/p85-alpha (P42336 whole entry, canonical isoform): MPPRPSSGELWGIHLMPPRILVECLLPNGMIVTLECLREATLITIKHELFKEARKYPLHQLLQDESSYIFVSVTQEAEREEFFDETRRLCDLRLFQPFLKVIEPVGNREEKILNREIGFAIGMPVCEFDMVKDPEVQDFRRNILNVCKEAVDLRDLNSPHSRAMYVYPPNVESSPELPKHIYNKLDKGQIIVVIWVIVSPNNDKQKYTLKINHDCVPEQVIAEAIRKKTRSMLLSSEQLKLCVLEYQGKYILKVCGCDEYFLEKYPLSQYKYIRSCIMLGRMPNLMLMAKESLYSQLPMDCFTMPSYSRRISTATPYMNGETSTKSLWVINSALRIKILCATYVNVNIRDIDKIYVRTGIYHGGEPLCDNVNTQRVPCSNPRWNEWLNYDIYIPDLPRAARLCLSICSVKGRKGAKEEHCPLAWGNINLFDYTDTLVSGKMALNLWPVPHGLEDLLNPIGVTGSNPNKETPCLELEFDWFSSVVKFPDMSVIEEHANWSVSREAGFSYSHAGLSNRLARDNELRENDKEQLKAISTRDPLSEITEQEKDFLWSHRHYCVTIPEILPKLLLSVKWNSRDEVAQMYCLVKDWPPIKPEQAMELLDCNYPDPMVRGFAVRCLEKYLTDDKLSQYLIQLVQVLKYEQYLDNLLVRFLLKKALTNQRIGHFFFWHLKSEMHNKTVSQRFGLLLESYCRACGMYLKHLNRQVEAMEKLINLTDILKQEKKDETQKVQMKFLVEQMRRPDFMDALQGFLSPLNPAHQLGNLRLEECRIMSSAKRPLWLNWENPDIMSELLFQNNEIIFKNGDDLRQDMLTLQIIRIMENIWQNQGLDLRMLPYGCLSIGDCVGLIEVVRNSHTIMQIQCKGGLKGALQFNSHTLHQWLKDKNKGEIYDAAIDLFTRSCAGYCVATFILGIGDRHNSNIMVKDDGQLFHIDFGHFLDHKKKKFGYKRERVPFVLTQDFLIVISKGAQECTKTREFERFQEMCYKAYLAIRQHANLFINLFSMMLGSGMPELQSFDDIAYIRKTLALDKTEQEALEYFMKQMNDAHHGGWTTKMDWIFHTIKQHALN
# Summary of the method: (§1)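 Ki from an HTRF assay on each PI3K isoform, reported in nM as the average of two independent experiments.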
# PI3K p110 beta/p85 alpha = PI3K p110 beta/p85 alpha (Homo sapiens, UniProt P42338); assay: Inhibition of human PI3K p110beta/p85alpha by HTRF assay; type: protein-complex assay; summary of the method: as §1
# [5] = target: PI3-kinase p110-delta/p85-alpha (Homo sapiens, UniProt O00329); assay: Inhibition of human PI3K p110delta/p85alpha by HTRF assay; type: protein-complex assay; summary of the method: as §1
# [6] = target: Phosphatidylinositol 4,5-bisphosphate 3-kinase catalytic subunit gamma isoform (Homo sapiens, UniProt P48736); assay: Inhibition of human PI3Kgamma by HTRF assay; summary of the method: as §1
# Chain of Phosphatidylinositol 4,5-bisphosphate 3-kinase catalytic subunit gamma isoform (P48736 whole entry, canonical isoform): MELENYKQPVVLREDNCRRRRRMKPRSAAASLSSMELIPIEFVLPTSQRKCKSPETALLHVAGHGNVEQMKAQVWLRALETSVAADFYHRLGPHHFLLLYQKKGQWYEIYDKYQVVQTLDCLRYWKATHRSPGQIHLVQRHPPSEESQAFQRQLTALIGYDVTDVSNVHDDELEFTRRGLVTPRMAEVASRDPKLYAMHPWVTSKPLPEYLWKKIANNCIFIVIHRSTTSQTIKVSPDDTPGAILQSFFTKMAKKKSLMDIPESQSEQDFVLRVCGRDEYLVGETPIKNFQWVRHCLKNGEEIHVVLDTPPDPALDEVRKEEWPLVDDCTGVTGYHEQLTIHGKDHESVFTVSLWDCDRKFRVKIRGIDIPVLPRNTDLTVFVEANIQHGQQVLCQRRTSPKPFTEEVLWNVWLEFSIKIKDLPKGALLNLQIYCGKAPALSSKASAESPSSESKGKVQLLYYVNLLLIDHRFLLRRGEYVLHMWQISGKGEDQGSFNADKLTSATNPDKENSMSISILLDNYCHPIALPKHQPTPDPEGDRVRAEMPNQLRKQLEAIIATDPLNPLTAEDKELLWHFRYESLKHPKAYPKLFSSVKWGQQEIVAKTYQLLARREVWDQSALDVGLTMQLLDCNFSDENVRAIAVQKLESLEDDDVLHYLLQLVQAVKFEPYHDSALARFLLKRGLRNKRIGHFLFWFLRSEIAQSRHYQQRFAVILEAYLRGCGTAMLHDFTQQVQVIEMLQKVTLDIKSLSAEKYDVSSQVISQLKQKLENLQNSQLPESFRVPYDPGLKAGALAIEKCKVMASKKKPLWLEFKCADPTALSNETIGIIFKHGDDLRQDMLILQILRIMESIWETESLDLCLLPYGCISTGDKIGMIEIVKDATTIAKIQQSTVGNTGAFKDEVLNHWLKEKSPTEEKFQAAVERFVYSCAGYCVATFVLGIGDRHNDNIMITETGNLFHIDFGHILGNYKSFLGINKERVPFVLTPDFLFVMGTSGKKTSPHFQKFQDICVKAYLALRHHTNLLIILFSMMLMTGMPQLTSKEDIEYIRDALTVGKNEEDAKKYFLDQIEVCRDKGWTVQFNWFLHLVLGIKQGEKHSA
# [7] = target: Serine/threonine-protein kinase pim-2 (Homo sapiens, UniProt Q9P1W9); assay: Inhibition of PIM2 (unknown origin) using ARKRRRHPSGPPTA as peptide substrate by ADP Hunter Plus assay
# Chain of Serine/threonine-protein kinase pim-2 (Q9P1W9 whole entry): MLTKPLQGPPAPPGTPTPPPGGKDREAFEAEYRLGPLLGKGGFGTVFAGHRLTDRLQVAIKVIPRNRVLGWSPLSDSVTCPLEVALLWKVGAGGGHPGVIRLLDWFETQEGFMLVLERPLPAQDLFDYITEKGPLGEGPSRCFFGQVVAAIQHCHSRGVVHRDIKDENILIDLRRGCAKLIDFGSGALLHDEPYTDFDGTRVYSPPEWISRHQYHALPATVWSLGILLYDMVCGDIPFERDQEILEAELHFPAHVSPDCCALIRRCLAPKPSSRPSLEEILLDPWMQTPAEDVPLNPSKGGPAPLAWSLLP
# [8] = target: Serine/threonine-protein kinase pim-3 (Homo sapiens, UniProt Q86V86); assay: Inhibition of PIM3 (unknown origin) using ARKRRRHPSGPPTA as peptide substrate by ADP Hunter Plus assay
# [9] = AUClast in BALB/c mouse at 0.7 mg/kg, iv; type: ADME, organism-based; set-up: route intravenous, time 0 - last, dose 0.7 mg/kg; settings: in vivo
# Summary of the method: (§2)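 Preliminary single-dose pharmacokinetics in BALB-C mice, given I.V. or P.O. Units: AUC h.ng/mL, T1/2 h, Cl L/h/kg, Vd L/kg, Cmax ng/mL, Tmax h. Bioavailability is the absorbed fraction at the doses tested.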
# [10] = AUClast in BALB/c mouse at 5 mg/kg, po; type: ADME, organism-based; set-up: route oral, time 0 - last, dose 5 mg/kg; settings: in vivo; summary of the method: as §2
# [11] = Half life in BALB/c mouse at 0.7 mg/kg, iv; type: ADME, organism-based; settings: in vivo; summary of the method: as §2
# [12] = Half life in BALB/c mouse at 5 mg/kg, po; type: ADME, organism-based; settings: in vivo; summary of the method: as §2
# [13] = Volume of distribution at steady state in BALB/c mouse at 0.7 mg/kg, iv; type: ADME, organism-based; settings: in vivo, read-out: Vdss; summary of the method: as §2
# [14] = Cmax in BALB/c mouse at 5 mg/kg, po; type: ADME, organism-based; set-up: route oral, dose 5 mg/kg; settings: in vivo; summary of the method: as §2
# [15] = Tmax in BALB/c mouse at 5 mg/kg, po; type: ADME, organism-based; settings: in vivo; summary of the method: as §2
# [16] = Oral bioavailability in BALB/c mouse at 5 mg/kg; type: ADME, organism-based; settings: in vivo; summary of the method: as §2
# [17] = Clearance in BALB/c mouse at 0.7 mg/kg, iv; type: ADME, organism-based; settings: in vivo; summary of the method: as §2
# [18] = target: Serine/threonine-protein kinase PIM (Homo sapiens, UniProt P11309+Q9P1W9+Q86V86); assay: Inhibition of PIM in human MV4-11 cells assessed as BAD phosphorylation at Ser112 measured after over night incubation by lotting based cellular assay; type: cell-based
# [19] = Microsomal stability in human liver microsomes incubated for 30 mins by LC-MS/MS analysis; type: ADME, Microsome; settings: read-out: Stabilty
# [20] = target: Voltage-gated inwardly rectifying potassium channel KCNH2 (Homo sapiens, UniProt Q12809); assay: Inhibition of human ERG at < 30 uM
# Chain of Voltage-gated inwardly rectifying potassium channel KCNH2 (Q12809 whole entry): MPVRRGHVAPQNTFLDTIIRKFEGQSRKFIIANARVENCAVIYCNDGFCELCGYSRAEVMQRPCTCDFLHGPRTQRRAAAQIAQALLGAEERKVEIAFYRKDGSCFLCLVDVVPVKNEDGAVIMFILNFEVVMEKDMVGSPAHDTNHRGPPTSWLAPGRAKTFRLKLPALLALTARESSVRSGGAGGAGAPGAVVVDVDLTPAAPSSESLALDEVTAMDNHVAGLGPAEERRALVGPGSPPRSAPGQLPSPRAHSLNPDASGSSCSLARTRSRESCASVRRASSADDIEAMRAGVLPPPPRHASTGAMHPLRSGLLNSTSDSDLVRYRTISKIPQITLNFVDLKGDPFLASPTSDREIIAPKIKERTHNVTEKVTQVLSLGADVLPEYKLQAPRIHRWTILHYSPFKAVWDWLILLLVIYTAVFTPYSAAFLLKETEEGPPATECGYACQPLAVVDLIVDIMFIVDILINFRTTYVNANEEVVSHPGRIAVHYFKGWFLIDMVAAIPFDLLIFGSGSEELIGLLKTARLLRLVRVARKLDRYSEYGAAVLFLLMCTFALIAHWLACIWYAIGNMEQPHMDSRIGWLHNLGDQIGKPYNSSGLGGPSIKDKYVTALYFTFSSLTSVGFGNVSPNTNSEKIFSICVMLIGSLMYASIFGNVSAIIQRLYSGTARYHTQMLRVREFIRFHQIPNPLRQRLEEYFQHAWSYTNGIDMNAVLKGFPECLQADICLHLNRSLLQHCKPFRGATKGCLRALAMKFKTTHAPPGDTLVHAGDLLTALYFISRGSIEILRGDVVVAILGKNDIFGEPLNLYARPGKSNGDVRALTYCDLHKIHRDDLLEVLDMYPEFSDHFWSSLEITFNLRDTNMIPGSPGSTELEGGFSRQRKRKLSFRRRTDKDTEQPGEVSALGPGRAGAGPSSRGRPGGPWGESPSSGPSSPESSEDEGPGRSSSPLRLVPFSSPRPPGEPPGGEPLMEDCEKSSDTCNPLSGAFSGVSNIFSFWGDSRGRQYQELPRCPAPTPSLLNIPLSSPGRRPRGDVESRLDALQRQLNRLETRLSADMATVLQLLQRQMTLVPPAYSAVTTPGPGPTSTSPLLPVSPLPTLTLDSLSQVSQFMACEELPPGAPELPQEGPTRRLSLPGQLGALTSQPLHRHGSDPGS
# PI3K/mTOR (Homo sapiens) = assay: Inhibition of PI3K/mTOR in human MV4-11 cells assessed as Akt phosphorylation at Ser473 measured after over night incubation by lotting based cellular assay
# [21] = AUClast in BALB/c mouse at 1 mg/kg, iv; type: ADME, organism-based; set-up: route intravenous, time 0 - last, dose 1 mg/kg; settings: in vivo; summary of the method: as §2
# [22] = AUClast in BALB/c mouse at 10 mg/kg, po; type: ADME, organism-based; set-up: time 0 - last, route oral, dose 10 mg/kg; settings: in vivo; summary of the method: as §2
# [23] = Half life in BALB/c mouse at 1 mg/kg, iv; type: ADME, organism-based; settings: in vivo; summary of the method: as §2
# [24] = Half life in BALB/c mouse at 10 mg/kg, po; type: ADME, organism-based; settings: in vivo; summary of the method: as §2
# [25] = Volume of distribution at steady state in BALB/c mouse at 1 mg/kg, iv; type: ADME, organism-based; settings: in vivo; summary of the method: as §2
# [26] = Tmax in BALB/c mouse at 10 mg/kg, po; type: ADME, organism-based; settings: in vivo; summary of the method: as §2
# [27] = Oral bioavailability in BALB/c mouse at 10 mg/kg; type: ADME, organism-based; settings: in vivo; summary of the method: as §2
# [28] = Clearance in BALB/c mouse at 1 mg/kg, iv; type: ADME, organism-based; settings: in vivo; summary of the method: as §2
# [29] = Microsomal stability in mouse liver microsomes incubated for 30 mins by LC-MS/MS analysis; type: ADME, Microsome; settings: read-out: Stabilty
# [30] = Microsomal stability in rat liver microsomes incubated for 30 mins by LC-MS/MS analysis; type: ADME, Microsome; settings: read-out: Stabilty
# Cytochrome P450 2C9 = Cytochrome P450 2C9 (Homo sapiens, UniProt P11712); assay: Inhibition of CYP2C9 (unknown origin); type: ADME
# Chain of Phosphatidylinositol 4,5-bisphosphate 3-kinase catalytic subunit alpha isoform (P42336 whole entry, canonical isoform): as the sequence (P42336 whole entry, canonical isoform) above
structure (smiles),measurement,setting,value
COc1ncc2cc1NS(=O)(=O)c1cccc(c1)C(=O)NCc1cc(cs1)-c1ncnc3c1SC2=C3,IC50,[1],13.7 nM
same,IC50,[2],> 10000 nM
same,IC50,[3],154 nM
COc1ncc2cc1NS(=O)(=O)c1cccc(c1)C(=O)NC[C@@H]1CCN(C1)c1ncnc3c1SC2=C3C,IC50,[1],3.08 nM
same,IC50,[2],> 10000 nM
same,IC50,[3],122 nM
COc1ncc2cc1NS(=O)(=O)c1cccc(c1)C(=O)NCC1=C(C)C=C(S1)c1ncnc3c1SC2=C3,IC50,[1],7.4 nM
same,IC50,[2],> 10000 nM
same,IC50,[3],43.8 nM
COc1ncc2cc1NS(=O)(=O)c1cccc(c1)C(=O)NCCn1cc(cn1)-c1ncnc3c1SC2=C3,IC50,[1],58.3 nM
same,IC50,[2],> 10000 nM
same,IC50,[3],254 nM
COc1ncc2cc1NS(=O)(=O)c1cccc(c1)C(=O)NCc1cccc(c1)-c1ncnc3c1SC2=C3,IC50,[1],16.8 nM
same,IC50,[2],> 10000 nM
same,IC50,[3],279 nM
COc1ncc2cc1NS(=O)(=O)c1cccc(c1)C(=O)NCC1=CC=C(S1)c1ncnc3c1SC2=C3,IC50,[1],17 nM
same,IC50,[2],5700 nM
same,IC50,[3],12.9 nM
COc1ncc2cc1NS(=O)(=O)c1ccc(F)c(c1)C(=O)NCC1=CC=C(S1)c1ncnc3c1SC2=C3,IC50,[1],6.34 nM
same,IC50,[2],2100 nM
same,IC50,[3],14.6 nM
COc1ncc2cc1NS(=O)(=O)c1cccc(c1)C(=O)NCc1csc(c1)-c1ncnc3c1SC2=C3,IC50,[1],28.9 nM
same,IC50,[2],> 10000 nM
same,IC50,[3],13.1 nM
COc1ncc2cc1NS(=O)(=O)c1cccc(c1)C(=O)NCc1cc(ccn1)-c1ncnc3c1SC2=C3,IC50,[1],50.2 nM
same,IC50,[2],> 10000 nM
same,IC50,[3],649 nM
COc1ncc2cc1NS(=O)(=O)c1ccc(F)c(c1)C(=O)NCC1=CC=C(S1)c1ncnc3c1SC2=C3C,IC50,[1],0.13 nM
same,IC50,[2],74.5 nM
same,IC50,[3],22.3 nM
same,Ki,[4],0.27 nM
same,Ki,PI3K p110 beta/p85 alpha,0.31 nM
same,Ki,[5],0.13 nM
same,Ki,[6],0.17 nM
same,IC50,[7],8.04 nM
same,IC50,[8],5.75 nM
same,AUC(0-t),[9],11200 ng·h/mL
same,AUC(0-t),[10],99100 ng·h/mL
same,half-life,[11],2.96 h
same,half-life,[12],14.6 h
same,Vd,[13],0.26 L/kg
same,Cmax,[14],9370 ng/mL
same,Tmax,[15],5 h
same,bioavailability,[16],124%
same,clearance,[17],1.05 mL/min/kg
same,EC50,[18],60 nM
same,remaining at 0.5 h,[19],> 98%
same,inhibition (INH),[20],Not Active
same,EC50,PI3K/mTOR (Homo sapiens),< 1 nM
COc1ncc2cc1NS(=O)(=O)c1cccc(c1)C(=O)NC[C@H]1CCN(C1)c1ncnc3c1SC2=C3C,IC50,[1],3.15 nM
same,IC50,[2],> 10000 nM
same,IC50,[3],44 nM
COc1ncc2cc1NS(=O)(=O)c1ccc(Cl)c(c1)C(=O)NCC1=CC=C(S1)c1ncnc3c1SC2=C3,IC50,[1],6.28 nM
same,IC50,[2],> 10000 nM
same,IC50,[3],11.1 nM
COc1ncc(-c2sc3c(-c4ccc(CNC=O)s4)ncnc3c2C)cc1NS(=O)(=O)c1ccccc1,IC50,[1],3.29 nM
same,IC50,[2],80.9 nM
same,IC50,[3],> 10000 nM
COc1ncc2cc1NS(=O)(=O)c1cccc(c1)C(=O)NCc1nc(cs1)-c1ncnc3c1SC2=C3,IC50,[1],123 nM
same,IC50,[2],> 10000 nM
same,IC50,[3],> 10000 nM
COc1ncc2cc1NS(=O)(=O)c1cccc(c1)C(=O)NCC1=CC=C(S1)c1ncnc3c1SC2=C3C,IC50,[1],0.23 nM
same,IC50,[2],138 nM
same,IC50,[3],18.1 nM
same,Ki,[4],0.25 nM
same,Ki,PI3K p110 beta/p85 alpha,0.37 nM
same,Ki,[5],0.08 nM
same,Ki,[6],0.44 nM
same,IC50,[7],13.3 nM
same,IC50,[8],4.39 nM
same,AUC(0-t),[21],16600 ng·h/mL
same,AUC(0-t),[22],58200 ng·h/mL
same,half-life,[23],3.66 h
same,half-life,[24],23.4 h
same,Vd,[25],0.31 L/kg
same,Tmax,[26],0.25 h
same,bioavailability,[27],35.1%
same,clearance,[28],1 mL/min/kg
same,EC50,[18],34 nM
same,remaining at 0.5 h,[19],> 98%
same,remaining at 0.5 h,[29],90%
same,remaining at 0.5 h,[30],87%
same,IC50,Cytochrome P450 2C9,4610 nM
same,inhibition (INH),[20],Not Active
same,EC50,PI3K/mTOR (Homo sapiens),< 1 nM
COc1ncc2cc1NS(=O)(=O)c1cccc(c1)C(=O)NCc1cncc(c1)-c1ncnc3c1SC2=C3,IC50,[1],74.6 nM
same,IC50,[2],> 10000 nM
same,IC50,[3],45.8 nM
COc1ncc2cc1NS(=O)(=O)c1cccc(c1)C(=O)NCCn1cc(cn1)-c1ncnc3c1SC2=C3C,IC50,[1],0.43 nM
same,IC50,[2],197 nM
same,IC50,[3],178 nM
COc1ncc2cc1NS(=O)(=O)c1cccc(c1)C(=O)NCc1cncc(c1)-c1ncnc3c1SC2=C3C,IC50,[1],19 nM
same,IC50,[2],175 nM
same,IC50,[3],42.9 nM
COc1ccc2cc1C(=O)NCC1=CC=C(S1)c1ncnc3c1SC(=C3)c1cnc(OC)c(c1)NS2(=O)=O,IC50,[1],6.91 nM
same,IC50,[2],5570 nM
same,IC50,[3],65.7 nM
COc1ncc(-c2sc3c(-c4cccs4)ncnc3c2C)cc1NS(=O)(=O)c1ccccc1,IC50,[1],36.2 nM
same,IC50,[2],> 1000 nM
same,IC50,[3],> 10000 nM
CNC(=O)c1cccc(S(=O)(=O)Nc2cc(-c3sc4c(-c5cccs5)ncnc4c3C)cnc2OC)c1,IC50,[1],6.72 nM
same,IC50,[2],604 nM
same,IC50,[3],> 10000 nM
COc1ncc2cc1NS(=O)(=O)c1cccc(c1)C(=O)NC[C@@H]1CN(CCO1)c1ncnc3c1SC2=C3C,IC50,[1],0.66 nM
same,IC50,[2],2030 nM
same,IC50,[3],39.1 nM
COc1ncc2cc1NS(=O)(=O)c1cccc(c1)C(=O)NCC1=CC=C(O1)c1ncnc3c1SC2=C3,IC50,[1],381 nM
same,IC50,[2],> 10000 nM
same,IC50,[3],247 nM

# Source: ChEMBL document CHEMBL4842397, “Macrocyclization as a Source of Desired Polypharmacology. Discovery of Triple PI3K/mTOR/PIM Inhibitors” (ACS Med Chem Lett, 2021)
